Results published in ChEMBL document CHEMBL5724801, “EUbOPEN Chemogenomics Library - Multiplex” (2024).
Several values for one entry are separate records, joined by “and”; a condition that tells them apart may be missing. Equal values may be shown once.

Tested on: HEK-293T
Assay: Multiplex assay against HEK293T
Type: toxicity, cell-based
Details: human
Method in brief: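 Cells were classed with CellPathfinder machine-learning gating, first as Hoechst high-intensity objects or normal cells, then (normal cells) as healthy, pyknosed or fragmented nuclei, and finally (pyknosed cells) as mitotic or apoptotic. Staining of live cells at seeding used Hoechst33342, BioTracker Green Microtubule Cytoskeleton Dye, MitoTracker Red and Annexin V Alexa Fluor 680, with imaging on a CQ1 microscope at 37°C and 5% CO2 after compound addition. Tubulin, mitochondrial-mass and membrane-permeability phenotypes are per cents of healthy-nucleus cells.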

[1] = 12 h, 1 µM, compound concentration 1 uM
[2] = 12 h, 10 µM, compound concentration 10 uM
[3] = 24 h, 1 µM, compound concentration 1 uM
[4] = 24 h, 10 µM, compound concentration 10 uM
[5] = 48 h, 1 µM, compound concentration 1 uM
[6] = 48 h, 10 µM, compound concentration 10 uM

CC(C)c1noc(N2CCC(COc3ccc(-c4ccc(S(C)(=O)=O)cc4)nc3)CC2)n1 [GSK-1292263]
Population Apoptotic (%) [1]: 37% and 25% | Population Fragmented Nuclei (%) [1]: 8% and 6% | Population Healthy Nuclei (%) [1]: 78% and 86% | Population Hoechst High Intensity Objects (%) [1]: 5% and 6% | Population Membrane Permeable-Phenotype (%) [1]: 0% | Population Mitochondria Different-Phenotype (%) [1]: 42% and 53% | Population Mitotic Cells (%) [1]: 62% and 74% | Population Normal (%) [1]: 94% and 93% | Population Pyknosed Nuclei (%) [1]: 12% and 7% | Population Tubulin-Different-Phenotype (%) [1]: 32% and 13% | Total Cell Count [1]: 440 and 522 | Population Apoptotic (%) [2]: 50% and 43% | Population Fragmented Nuclei (%) [2]: 6% and 7% | Population Healthy Nuclei (%) [2]: 71% and 78% | Population Hoechst High Intensity Objects (%) [2]: 13% and 16% | Population Membrane Permeable-Phenotype (%) [2]: 0% | Population Mitochondria Different-Phenotype (%) [2]: 69% and 77% | Population Mitotic Cells (%) [2]: 50% and 56% | Population Normal (%) [2]: 86% and 83% | Population Pyknosed Nuclei (%) [2]: 22% and 13% | Population Tubulin-Different-Phenotype (%) [2]: 55% and 40% | Total Cell Count [2]: 311 and 279 | Population Apoptotic (%) [3]: 23% and 25% | Population Fragmented Nuclei (%) [3]: 8% and 7% | Population Healthy Nuclei (%) [3]: 78% and 82% | Population Hoechst High Intensity Objects (%) [3]: 5% and 3% | Population Membrane Permeable-Phenotype (%) [3]: 0% | Population Mitochondria Different-Phenotype (%) [3]: 27% and 29% | Population Mitotic Cells (%) [3]: 76% and 74% | Population Normal (%) [3]: 94% and 96% | Population Pyknosed Nuclei (%) [3]: 12% and 9% | Population Tubulin-Different-Phenotype (%) [3]: 25% and 9% | Total Cell Count [3]: 545 and 608 | Population Apoptotic (%) [4]: 64% and 46% | Population Fragmented Nuclei (%) [4]: 8% and 11% | Population Healthy Nuclei (%) [4]: 79% and 74% | Population Hoechst High Intensity Objects (%) [4]: 8% and 10% | Population Membrane Permeable-Phenotype (%) [4]: 0% | Population Mitochondria Different-Phenotype (%) [4]: 58% and 59% | Population Mitotic Cells (%) [4]: 35% and 53% | Population Normal (%) [4]: 91% and 89% | Population Pyknosed Nuclei (%) [4]: 12% and 13% | Population Tubulin-Different-Phenotype (%) [4]: 49% and 28% | Total Cell Count [4]: 384 and 354 | Population Apoptotic (%) [5]: 22% and 23% | Population Fragmented Nuclei (%) [5]: 10% | Population Healthy Nuclei (%) [5]: 81% and 83% | Population Hoechst High Intensity Objects (%) [5]: 3% and 1% | Population Membrane Permeable-Phenotype (%) [5]: 1% | Population Mitochondria Different-Phenotype (%) [5]: 23% and 14% | Population Mitotic Cells (%) [5]: 77% and 76% | Population Normal (%) [5]: 96% and 98% | Population Pyknosed Nuclei (%) [5]: 8% and 5% | Population Tubulin-Different-Phenotype (%) [5]: 14% and 10% | Total Cell Count [5]: 865 and 882 | Population Apoptotic (%) [6]: 32% and 30% | Population Fragmented Nuclei (%) [6]: 10% and 13% | Population Healthy Nuclei (%) [6]: 79% and 78% | Population Hoechst High Intensity Objects (%) [6]: 10% and 5% | Population Membrane Permeable-Phenotype (%) [6]: 0% | Population Mitochondria Different-Phenotype (%) [6]: 50% and 37% | Population Mitotic Cells (%) [6]: 67% and 69% | Population Normal (%) [6]: 89% and 94% | Population Pyknosed Nuclei (%) [6]: 9% and 8% | Population Tubulin-Different-Phenotype (%) [6]: 28% and 18% | Total Cell Count [6]: 506 and 595

CC[C@H](Nc1ncnc2[nH]cnc12)c1nc2cccc(F)c2c(=O)n1-c1ccccc1 [IDELALISIB]
Population Apoptotic (%) [1]: 9.6% and 7.3% | Population Fragmented Nuclei (%) [1]: 0.69% and 2.22% | Population Healthy Nuclei (%) [1]: 58.33% and 21.67% | Population Hoechst High Intensity Objects (%) [1]: 0% | Population Membrane Permeable-Phenotype (%) [1]: 1.19% and 0% | Population Mitochondria Different-Phenotype (%) [1]: 34.13% and 17.95% | Population Mitotic Cells (%) [1]: 90.4% and 92.7% | Population Normal (%) [1]: 100% | Population Pyknosed Nuclei (%) [1]: 40.97% and 76.11% | Total Cell Count [1]: 432 and 180 | Population Apoptotic (%) [2]: 16.78% and 14.29% | Population Fragmented Nuclei (%) [2]: 0.89% and 4.58% | Population Hoechst High Intensity Objects (%) [2]: 0% | Population Membrane Permeable-Phenotype (%) [2]: 0% and 7.69% | Population Mitochondria Different-Phenotype (%) [2]: 29.11% and 15.38% | Population Mitotic Cells (%) [2]: 83.22% and 85.71% | Population Normal (%) [2]: 100% | Population Pyknosed Nuclei (%) [2]: 63.84% and 86.93% | Population Tubulin-Different-Phenotype (%) [2]: 34.18% and 38.46% | Total Cell Count [2]: 224 and 153 | Population Apoptotic (%) [3]: 20.57% and 16.42% | Population Fragmented Nuclei (%) [3]: 1.62% and 1.42% | Population Healthy Nuclei (%) [3]: 75.57% and 35.07% | Population Hoechst High Intensity Objects (%) [3]: 0% | Population Membrane Permeable-Phenotype (%) [3]: 1.07% and 0% | Population Mitochondria Different-Phenotype (%) [3]: 15.42% and 12.16% | Population Mitotic Cells (%) [3]: 79.43% and 83.58% | Population Normal (%) [3]: 100% | Population Pyknosed Nuclei (%) [3]: 22.82% and 63.51% | Population Tubulin-Different-Phenotype (%) [3]: 9.85% and 5.41% | Total Cell Count [3]: 618 and 211 | Population Apoptotic (%) [4]: 22.55% and 30.43% | Population Fragmented Nuclei (%) [4]: 2.07% and 3.7% | Population Healthy Nuclei (%) [4]: 62.76% and 25.31% | Population Hoechst High Intensity Objects (%) [4]: 0.34% and 0% | Population Membrane Permeable-Phenotype (%) [4]: 2.75% and 2.44% | Population Mitochondria Different-Phenotype (%) [4]: 40.11% and 19.51% | Population Mitotic Cells (%) [4]: 77.45% and 69.57% | Population Normal (%) [4]: 99.66% and 100% | Population Pyknosed Nuclei (%) [4]: 35.17% and 70.99% | Population Tubulin-Different-Phenotype (%) [4]: 61.54% and 26.83% | Total Cell Count [4]: 291 and 162 | Population Apoptotic (%) [5]: 5.47% and 12.5% | Population Fragmented Nuclei (%) [5]: 2.71% and 1.53% | Population Healthy Nuclei (%) [5]: 87.1% and 67.82% | Population Hoechst High Intensity Objects (%) [5]: 0% and 0.38% | Population Membrane Permeable-Phenotype (%) [5]: 5.58% and 2.26% | Population Mitochondria Different-Phenotype (%) [5]: 15.63% and 14.69% | Population Mitotic Cells (%) [5]: 94.53% and 87.5% | Population Normal (%) [5]: 100% and 99.62% | Population Apoptotic (%) [6]: 17.44% and 25.24% | Population Fragmented Nuclei (%) [6]: 2.23% and 1.97% | Population Healthy Nuclei (%) [6]: 80.32% and 47.29% | Population Hoechst High Intensity Objects (%) [6]: 0.2% and 0% | Population Membrane Permeable-Phenotype (%) [6]: 6.31% and 1.04% | Population Mitochondria Different-Phenotype (%) [6]: 64.39% and 55.21% | Population Mitotic Cells (%) [6]: 82.56% and 74.76% | Population Normal (%) [6]: 99.8% and 100% | Population Pyknosed Nuclei (%) [6]: 17.44% and 50.74% | Total Cell Count [6]: 494 and 203
